{
  "source": "ChEMBL document CHEMBL2203122",
  "about": "(J Med Chem, 2012)",
  "key": {"[1]": {"tested_on": "Rattus norvegicus", "test": "Inhibition of cocaine-induced conditioned place preference in rat assessed as time spent in the chamber at 300 mg/kg, ip administered 2.5 hrs prior to cocaine-challenge measured after 12 days for 15 mins (reference value: 7.1 +/- 0.6 mins)", "assay_type": "functional", "details": "route intraperitoneal"}, "[2]": {"tested_on": "Rattus norvegicus", "test": "Retinotoxicity in female Wistar albino rat assessed as reduction in 10 Hz flicker ERG at 200 mg/kg, ip administered QD for 90 days by electroretinogram analysis relative to control", "assay_type": "toxicity, organism-based", "design": "dose 200 mg/kg, route intraperitoneal", "details": "in vivo, 2160 h"}, "[3]": {"tested_on": "Rattus norvegicus", "test": "Retinotoxicity in Wistar albino rat assessed as increase cone implicit time at 200 mg/kg, ip administered QD for 45 to 90 days relative to control", "assay_type": "toxicity, organism-based", "design": "dose 200 mg/kg, route intraperitoneal", "details": "in vivo", "how_it_was_run": "(§1)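 Wistar albino rats, 9 weeks old at the start and of both sexes, received one i.p. injection daily for 45 or 90 days. The dose was in 0.9% saline made fresh weekly, against a saline vehicle group. After a 5–7 day washout and at least 12 h of dark adaptation, pupils were dilated (tropicamide 1%, phenylephrine 10%). ERG was then recorded from both eyes under ketamine/xylazine.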"}, "[4]": {"tested_on": "Rattus norvegicus", "test": "Retinotoxicity in Wistar albino rat assessed as increase rod implicit time at 200 mg/kg, ip administered QD for 45 to 90 days relative to control", "assay_type": "toxicity, organism-based", "design": "dose 200 mg/kg, route intraperitoneal", "details": "in vivo", "how_it_was_run": "as §1"}, "[5]": {"tested_on": "Rattus norvegicus", "test": "Retinotoxicity in male Wistar albino rat assessed as reduction in 10 Hz flicker ERG at 200 mg/kg, ip administered QD for 90 days by electroretinogram analysis relative to control", "assay_type": "toxicity, organism-based", "design": "dose 200 mg/kg, route intraperitoneal", "details": "in vivo, 2160 h"}, "[6]": {"tested_on": "Rattus norvegicus", "test": "Retinotoxicity in female Wistar albino rat assessed as reduction in 10 Hz flicker ERG at 200 mg/kg, ip administered QD for 45 days by electroretinogram analysis relative to control", "assay_type": "toxicity, organism-based", "design": "dose 200 mg/kg, route intraperitoneal", "details": "in vivo, 1080 h"}, "[7]": {"tested_on": "Rattus norvegicus", "test": "Toxicity in Wistar albino rat assessed as mortality at 200 mg/kg, ip measured up to 3 weeks", "assay_type": "organism-based", "design": "dose 200 mg/kg, route intraperitoneal", "details": "in vivo, 504 h", "how_it_was_run": "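Mixed-sex Wistar albino rats, 15 per group, dosed ip once daily with drug in 0.9% saline. Monitored for mortality, moribundity, clinical signs, feed intake and body weight. Animals in distress over 24 h were euthanized. Some received food supplements or ip fluids during the first 3 weeks.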"}, "[8]": {"tested_on": "Rattus norvegicus", "test": "Retinotoxicity in male Wistar albino rat assessed as reduction in 10 Hz flicker ERG at 200 mg/kg, ip administered QD for 45 days by electroretinogram analysis relative to control", "assay_type": "toxicity, organism-based", "design": "dose 200 mg/kg, route intraperitoneal", "details": "in vivo, 1080 h"}, "[9]": {"tested_on": "Rattus norvegicus", "test": "Retinotoxicity in Wistar albino rat assessed as increase mesopic implicit time at 200 mg/kg, ip administered QD for 45 to 90 days relative to control", "assay_type": "toxicity, organism-based", "design": "dose 200 mg/kg, route intraperitoneal", "details": "in vivo"}},
  "data": [
    {"molecule": "C=CC(N)CCC(=O)O", "note": "(centres undefined) [VIGABATRIN]", "values": [
      {"measurement": "Time", "setting": "[1]", "result": 7.9, "unit": "min"},
      {"measurement": "Activity", "setting": "[2]", "result": "Toxic"},
      {"measurement": "Activity", "setting": "[3]", "result": "Toxic"},
      {"measurement": "Activity", "setting": "[4]", "result": "Toxic"},
      {"measurement": "Activity", "setting": "[5]", "result": "Toxic"},
      {"measurement": "Activity", "setting": "[6]", "result": "Toxic"},
      {"measurement": "Activity", "setting": "[7]", "result": "Toxic"},
      {"measurement": "Activity", "setting": "[8]", "result": "Toxic"},
      {"measurement": "Activity", "setting": "[9]", "result": "Toxic"}
    ]}
  ]
}
